# Measurements collected from several papers.
# Lines come from different studies, so protocols differ.
# Target: Receptor tyrosine-protein kinase erbB-2 (ERBB2, Homo sapiens, UniProt P04626)
SMILES,read-out,method,tested at,remaining binding
C[C@@H]1CCN(c2nccc(-c3cnn4ncccc34)n2)C1,binding,,1 µM,90%
N#Cc1ccccc1CSc1nnc2c(n1)[nH]c1ccccc12,binding,competition with immobilised ligand,10 µM,94%
CNC(=O)[C@@H]1CC[C@@H](n2c(-c3ccc4cnccc4c3)nc3ccc(C(=O)NCc4cccc(C(N)=O)c4)cc32)C1,binding,competition with immobilised ligand,1 µM,100%
C=CC(=O)N1CCC(C(=O)NCC(=O)N2CCN(c3nc(-c4cnc(N)nc4C(F)F)nc(N4CCOCC4)n3)CC2)CC1,binding,competition with immobilised ligand,1 µM,70%
O=C(Nc1cnc(Oc2ccc(F)cc2)nc1)N1CCc2ncccc2[C@@H]1c1ccc(F)cc1,cell-free assay,competition with immobilised ligand,1 µM,80%
c1cnn2ncc(-c3ccnc(N4CCC45COC5)n3)c2c1,binding,,1 µM,86%
O=C(c1ccc(Nc2nccc(-c3cc4ccccc4s3)n2)cc1)N1CCC(N2CCCC2)CC1,binding,competition with immobilised ligand,1 µM,90%
Nc1ncc2c(n1)-c1c([nH]c3ccc(C#CC4CC4)cc13)CCCC2,binding,competition with immobilised ligand,1 µM,91%
CNC(=O)Nc1ccc2c(c1)[C@@]1(CC2)OC(=O)N(CC(=O)N(Cc2ccc(F)cc2)[C@@H](C)C(F)(F)F)C1=O,cell-free assay,competition with immobilised ligand,1 µM,98%
CCN1CCN(Cc2ccc(C(=O)Nc3ccc(C)c(Oc4ccc5c(c4)CC(=O)N5)c3)cc2C(F)(F)F)CC1,binding,competition with immobilised ligand,1 µM,80%
COc1ncc2cc3ccccc3nc2c1C#N,cell-free assay,competition with immobilised ligand,5 µM,70%
C[C@@H]1CN(c2ccc3ncc(-c4ccc5[nH]nc(C6CC6)c5c4)n3n2)C[C@H](C)O1,binding,competition with immobilised ligand,0.5 µM,68%
C[C@@H](c1cccc(C#N)c1)n1cc(Cl)cc(C(N)=O)c1=N,cell-free assay,competition with immobilised ligand,1 µM,96%
N[C@@H]1CCN(c2nccc(-c3cnn4ncccc34)n2)C1,binding,,1 µM,100%
N#CC1(c2ccccn2)CCN(Cc2cc(C(=O)N3CCCC3)c(=O)n3ccccc23)CC1,cell-free assay,competition with immobilised ligand,1 µM,95%
O=C(c1ccc(Nc2ncc(Cl)c(-c3ccc(Cl)s3)n2)cc1)N1CCC(N2CCCC2)CC1,binding,competition with immobilised ligand,1 µM,82%
